# Bioassay records as filed in PubChem.
# Myeloid diff 2: promotes myeloid progenitor differentiation; ER-HoxA9 myeloid progenitors, lysozyme-GFP differentiation, flow cytometry; calls only at 10 µM; 1% of 360,000 active; AID 624256;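 active = normalized GFP-positive differentiation at or above the plate's own cutoff, the solvent-only control mean plus 3 SD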;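 also: cells exposed to compound for four days before flow analysis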
# CSN deneddyl inh: CSN deneddylation inhibition. Q92905. Purified CSN, SCF-Nedd8-OG deneddylation, fluorescence polarization. inhibition, % at 12.5 µM. 0.38% of 360,000 active. AID 651999;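 active = pattern-corrected inhibition above about 35%, with an unprinted fluorescence ratio check between 0.5 and 1.5, limit read from the data, passing the limit was not always enough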;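 also: 0% = enzyme with substrate and 100% = substrate without enzyme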
# Target sequence (Q92905 whole entry, looked up, one chain of several): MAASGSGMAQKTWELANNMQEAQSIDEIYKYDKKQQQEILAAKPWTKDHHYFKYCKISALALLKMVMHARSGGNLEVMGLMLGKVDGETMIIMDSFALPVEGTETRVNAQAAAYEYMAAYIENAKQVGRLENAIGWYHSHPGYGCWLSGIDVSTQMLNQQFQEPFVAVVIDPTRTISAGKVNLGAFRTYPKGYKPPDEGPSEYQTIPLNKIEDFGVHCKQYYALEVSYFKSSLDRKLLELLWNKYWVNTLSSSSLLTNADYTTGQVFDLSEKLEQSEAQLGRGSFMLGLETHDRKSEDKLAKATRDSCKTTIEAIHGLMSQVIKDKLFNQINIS
#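 Test system: Human Csn5 produced in HEK293T cells | Compound: 12.5 µM single point | Times: 90 min, room temperature | Signal: Fluorescence polarization readout | Read-out basis: % inhibition of substrate cleavage by Csn5 | Controls: no-enzyme wells high, enzyme-with-substrate wells low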
# Exocytosis inh: lytic granule exocytosis inhibition | TALL-104 LAMP-1 surface exposure, flow cytometry; cells stimulated with thapsigargin and PMA | inhibition, % at 10 µM | 0.66% of 360,000 active;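 active = inhibition above about 55%, limit read from the data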
# HNF4A DNA FP: change in binding of human HNF4 alpha to DNA; HNF4a-FITC DNA binding, fluorescence polarization, 1 h; P41235; activity change, % at 10 µM; AID 1224865; 0.3% of 360,000 active; in the data active = activity change above about 30%, passing the limit was not always enough
# The depositor's hits bear a star; i = inactive; + = active, no number. In the library only some 2.2% were active in any assay of this set; here they are far more common.
SMILES,Myeloid diff 2,CSN deneddyl inh,Exocytosis inh,HNF4A DNA FP
CCOc1ccc(S(=O)(=O)NN=C(C)c2cccnc2)cc1,i,0,-2,-2
COc1ccc(C(=O)C(OC(=O)c2ccc(C)c(NC(C)=O)c2)c2ccccc2)cc1 (centres undefined),+,-2,-2,3
COc1cc(/C=C2\CCC(C)C3=C(c4cc(OC)c(OC)c(OC)c4)C(C#N)=C(N)OC32)cc(OC)c1OC (centres undefined),i,75,5,78*
O=Cc1ccc2oc3nc4n(c(=O)c3c(=O)c2c1)CCCS4,i,45*,-6,-32
Nc1ccccc1NC1CCCCC1,+,-1,16,0
Cc1ccc(C(=O)NNC(=O)CSc2nnc3c(n2)[nH]c2ccc(F)cc23)cc1,i,43*,-2,-10
COC(=O)c1cc(S(=O)(=O)N2CCN(Cc3ccccc3)CC2)c[nH]1,i,5,-1,-2
CC(NC(=O)c1ccco1)C(c1cccs1)N1CCN(c2ccccc2F)CC1 (centres undefined),+,-8,-1,-2
CCN(CC)c1ccc(NC2CC(=O)N(CCc3ccc(OC)cc3)C2=O)cc1 (centres undefined),i,51*,1,57*
CCn1cnnc1SCC(=O)NCC1COc2ccccc2O1 (centres undefined),i,-6,4,5
CCOC(=O)c1cccc(C2=CC(=O)C[C@H](c3ccc(OC)cc3)C2)c1,i,95*,1,-4
CCSc1nnc(-c2sc3nnc(-c4ccccc4)c(-c4ccccc4)c3c2N)o1,+,17,1,31
C=CCn1cnc2c(c1=O)c1nc3ccccc3nc1n2/N=C/c1cccc(OC)c1OC,i,59*,-6,2
COc1cc(/C=C2/SC(=S)N(Cc3ccccc3)C2=O)cc(Cl)c1O,+,94,2,103
CCOC(=O)N1CCN(C(=O)c2cccc(N3C(=O)NC4CC3(C)Oc3ccc(Cl)cc34)c2)CC1 (centres undefined),i,-3,-13,1
Cc1cc(C)cc(OCCNC(=O)c2ccc(Br)cc2)c1,i,-1,-7,-3
O=C1NC[C@H](Cc2ccccc2)N(CC2CCN(CC3CCCC3)CC2)C1=O,i,1,1,-1
Cc1ccc(CNc2nc(-c3cccs3)nc3ccccc23)cc1,i,-1,7,1
Nc1c(CNCc2nnn(Cc3ccccc3)c2N)nnn1Cc1ccccc1,i,1,2,-1
Cc1c(CCC(=O)NCCCCCC(=O)O)c(=O)oc2c(C)c3oc4c(c3cc12)CCCC4,i,-3,7,-5
CCCn1ncc(CN2CCC(n3nccc3NC(=O)c3ccccc3Cl)CC2)c1C,i,0,2,-1
Cn1c(=O)c(NCCO)c2c3c(cccc31)C(=O)c1ccccc1-2,i,-75,-1,-80
O=C(O)c1ccc(/C=C2/SC(=S)N(Cc3ccccc3)C2=O)cc1,+,5,-6,-4
CNC[C@H](NC[C@@H](NCCCc1ccccc1)c1ccccc1)[C@H](C)O,i,-6,2,4
CC(C)(C)OC(=O)N(CCc1ccccc1)Cc1ccccc1OCc1cccc(NC(=O)C2CCCC2)c1,i,3,-1,-2
SMILES,Myeloid diff 2,CSN deneddyl inh,Exocytosis inh,HNF4A DNA FP
COC(=O)c1c(C(=O)OC)c2c(-c3ccccc3)cc3cccc1n32,i,4,55,1
N#CC(C#N)=C1C=CC=CN1/C(=C\c1ccccc1Cl)C(=O)c1ccccc1,i,-6,68*,-11
CCN1C(c2ccccc2)=C(c2ccccc2)S/C1=C/C=C1\SC(=S)N(C)C1=O,+,7,59*,28
O=C(CCc1ccc(O)cc1)NN=Cc1ccc2c(c1)OCO2,+,5,-4,-3
CCOc1ccc(OCC)c(S(=O)(=O)n2ccnc2C)c1,i,1,-14,48*
CCOc1cc(/C=C(\C#N)C(=O)Nc2cccc(C(=O)O)c2)ccc1OCc1ccccc1Cl,i,3,81*,0
CC(C)OC(=O)N(C)C[C@H]1OCc2cn(nn2)CCCC(=O)N([C@H](C)CO)C[C@@H]1C,i,1,-3,2
O=c1c2ccccc2nc(COc2ccccc2)n1/N=C/c1cn[nH]c1-c1ccccc1,+,4,-2,3
CCOc1ccc2nc(SCC(=O)N3c4ccccc4Sc4ccccc43)sc2c1,i,-10,-9,5
